# In ChEMBL document CHEMBL1275445, “Low beta-lactamase-negative ampicillin-resistant Haemophilus influenzae strains are best detected by testing amoxicillin susceptibility by the broth microdilution method” (2008):
# How the values were obtained:
# Assay type in all cases: functional
# Haemophilus influenzae [1] = test: Antibacterial activity against Beta-lactamase negative Haemophilus influenzae assessed as susceptible isolates after 20 to 24 hrs by broth microdilution method
# Outline: (§1)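 CLSI broth microdilution in Mueller-Hinton broth with HTM supplement and yeast extract (5%), inoculum about 5 x 10^5 CFU/ml (checked by colony counts on chocolate agar); 35°C, 20–24 h in 5% CO2. MIC = lowest concentration inhibiting growth; amoxicillin-clavulanic acid at 2:1. β-lactamase status by nitrocephin test.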
# Haemophilus influenzae [2] = test: Antibacterial activity against Beta-lactamase negative Haemophilus influenzae isolate harboring fst1 mutant gene after 20 to 24 hrs by broth microdilution method
# Outline: (§2)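 Broth microdilution per CLSI on clinical H. influenzae isolates genotyped by ftsI/blaTEM PCR and sequencing. Medium: Mueller-Hinton broth with HTM supplement and yeast extract (5%). Inoculum about 5 x 10^5 CFU/ml, confirmed by colony counts on chocolate agar. Incubation 35°C, 20 to 24 h, 5% CO2. MIC was the lowest concentration inhibiting growth. Amoxicillin-clavulanic acid tested at 2:1. β-lactamase status determined by nitrocefin test.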
# Haemophilus influenzae [3] = test: Antibacterial activity against Beta-lactamase positive Haemophilus influenzae assessed as susceptible isolates after 20 to 24 hrs by Etest method
# Outline: (§3)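 Confluent swab of agar plates with saline suspension of overnight chocolate-agar colonies at McFarland 0.5; Etest strips placed radially; 35°C, 5% CO2, 20–24 h. MIC read where the inhibition ellipse meets the strip, rounded up to next log2 concentration. β-lactamase status by nitrocephin chromogenic cephalosporin test; genotype by ftsI/blaTEM sequencing.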
# Haemophilus influenzae [4] = test: Antibacterial activity against Beta-lactamase negative Haemophilus influenzae harboring fst1 mutant gene assessed as resistant isolates after 20 to 24 hrs by Etest method
# Outline: (§4)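 Etest on clinical H. influenzae isolates genotyped by ftsI/blaTEM sequencing. Overnight chocolate-agar colonies were suspended in saline to McFarland 0.5 and swabbed confluently onto 150-mm agar plates. Strips were placed radially, then plates incubated at 35°C in 5% CO2 for 20 to 24 h. MIC read where the inhibition ellipse meets the strip. Values rounded up to the next log2 step.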
# Haemophilus influenzae [5] = test: Antibacterial activity against Beta-lactamase positive Haemophilus influenzae assessed as resistant isolates after 20 to 24 hrs by Etest method; outline: as §4
# Haemophilus influenzae [6] = test: Antibacterial activity against Beta-lactamase negative Haemophilus influenzae harboring fst1 mutant gene assessed as susceptible isolates after 20 to 24 hrs by Etest method; outline: as §4
# Haemophilus influenzae [7] = test: Antibacterial activity against Beta-lactamase positive Haemophilus influenzae isolate after 20 to 24 hrs by Etest method; outline: as §4
# Haemophilus influenzae [8] = test: Antibacterial activity against Beta-lactamase negative Haemophilus influenzae assessed as resistant isolates after 20 to 24 hrs by Etest method
# Haemophilus influenzae [9] = test: Antibacterial activity against Beta-lactamase positive Haemophilus influenzae isolate harboring fst1 mutant gene after 20 to 24 hrs by Etest method; outline: as §4
# Haemophilus influenzae [10] = test: Antibacterial activity against Beta-lactamase positive Haemophilus influenzae isolate after 20 to 24 hrs by broth microdilution method; outline: as §1
# Haemophilus influenzae [11] = test: Antibacterial activity against Beta-lactamase positive Haemophilus influenzae assessed as resistant isolates after 20 to 24 hrs by broth microdilution method; outline: as §2
# Haemophilus influenzae [12] = test: Antibacterial activity against Beta-lactamase negative Haemophilus influenzae isolate harboring fst1 mutant gene after 20 to 24 hrs by Etest method; outline: as §4
# Haemophilus influenzae [13] = test: Antibacterial activity against Beta-lactamase negative Haemophilus influenzae isolate after 20 to 24 hrs by Etest method; outline: as §4
# Haemophilus influenzae [14] = test: Antibacterial activity against Beta-lactamase negative Haemophilus influenzae isolate after 20 to 24 hrs by broth microdilution method; outline: as §2
# Haemophilus influenzae [15] = test: Antibacterial activity against Beta-lactamase positive Haemophilus influenzae harboring fst1 mutant gene assessed as resistant isolates after 20 to 24 hrs by Etest method; outline: as §4
# Haemophilus influenzae [16] = test: Antibacterial activity against Beta-lactamase negative Haemophilus influenzae harboring fst1 mutant gene assessed as susceptible isolates after 20 to 24 hrs by broth microdilution method; outline: as §2
# Haemophilus influenzae [17] = test: Antibacterial activity against Beta-lactamase negative Haemophilus influenzae assessed as susceptible isolates after 20 to 24 hrs by Etest method; outline: as §3
# Haemophilus influenzae [18] = test: Antibacterial activity against Beta-lactamase positive Haemophilus influenzae harboring fst1 mutant gene assessed as resistant isolates after 20 to 24 hrs by broth microdilution method; outline: as §2
# Haemophilus influenzae [19] = test: Antibacterial activity against Beta-lactamase negative Haemophilus influenzae assessed as resistant isolates after 20 to 24 hrs by broth microdilution method; outline: as §2
# Haemophilus influenzae [20] = test: Antibacterial activity against Beta-lactamase positive Haemophilus influenzae isolate harboring fst1 mutant gene after 20 to 24 hrs by broth microdilution method; outline: as §2
# Haemophilus influenzae [21] = test: Antibacterial activity against Beta-lactamase positive Haemophilus influenzae harboring fst1 mutant gene assessed as susceptible isolates after 20 to 24 hrs by Etest method; outline: as §4
# Haemophilus influenzae [22] = test: Antibacterial activity against Beta-lactamase positive Haemophilus influenzae assessed as susceptible isolates after 20 to 24 hrs by broth microdilution method; outline: as §2
# Haemophilus influenzae [23] = test: Antibacterial activity against Beta-lactamase negative Haemophilus influenzae harboring fst1 mutant gene assessed as resistant isolates after 20 to 24 hrs by broth microdilution method; outline: as §2
# Haemophilus influenzae [24] = test: Antibacterial activity against Beta-lactamase positive Haemophilus influenzae harboring fst1 mutant gene assessed as susceptible isolates after 20 to 24 hrs by broth microdilution method; outline: as §2
# Haemophilus influenzae [25] = test: Antibacterial activity against Beta-lactamase negative Haemophilus influenzae with PBP3 mutation
SMILES,Activity (Haemophilus influenzae [1]),MIC50 (Haemophilus influenzae [2]),MIC90 (Haemophilus influenzae [2]),Activity (Haemophilus influenzae [3]),Activity (Haemophilus influenzae [5]),Activity (Haemophilus influenzae [6]),MIC50 (Haemophilus influenzae [7]),MIC90 (Haemophilus influenzae [7]),MIC50 (Haemophilus influenzae [9]),MIC90 (Haemophilus influenzae [9]),MIC50 (Haemophilus influenzae [10]),MIC90 (Haemophilus influenzae [10]),MIC50 (Haemophilus influenzae [12]),MIC90 (Haemophilus influenzae [12]),MIC50 (Haemophilus influenzae [13]),MIC90 (Haemophilus influenzae [13]),MIC50 (Haemophilus influenzae [14]),MIC90 (Haemophilus influenzae [14]),Activity (Haemophilus influenzae [16]),Activity (Haemophilus influenzae [17]),other results
N[C@@H](C(=O)N[C@@H]1C(=O)N2C(C(=O)O)=C(Cl)CS[C@H]12)c1ccccc1 [CEFACLOR ANHYDROUS],100%,8 µg/mL,8 µg/mL,100%,0%,76.5%,1 µg/mL,2 µg/mL,4 µg/mL,32 µg/mL,8 µg/mL,16 µg/mL,4 µg/mL,16 µg/mL,1 µg/mL,2 µg/mL,2 µg/mL,4 µg/mL,94.1%,100%,Activity (Haemophilus influenzae [4]): 5.9%; MIC (Haemophilus influenzae [7]): 1 µg/mL; Activity (Haemophilus influenzae [8]): 0%; Activity (Haemophilus influenzae [11]): 5%; Activity (Haemophilus influenzae [15]): 20%; Activity (Haemophilus influenzae [18]): 0%; Activity (Haemophilus influenzae [19]): 0%; MIC50 (Haemophilus influenzae [20]): 8 µg/mL; MIC90 (Haemophilus influenzae [20]): 16 µg/mL; Activity (Haemophilus influenzae [21]): 73.3%; Activity (Haemophilus influenzae [22]): 0%; Activity (Haemophilus influenzae [23]): 0%; Activity (Haemophilus influenzae [24]): 80%
CC1(C)S[C@@H]2[C@H](NC(=O)[C@H](N)c3ccccc3)C(=O)N2[C@H]1C(=O)O [AMPICILLIN],100%,1 µg/mL,2 µg/mL,5%,85%,88.2%,4 µg/mL,16 µg/mL,32 µg/mL,64 µg/mL,≥ 32 µg/mL,≥ 32 µg/mL,1 µg/mL,2 µg/mL,0.25 µg/mL,0.5 µg/mL,≤ 0.25 µg/mL,0.5 µg/mL,76.5%,100%,MIC (Haemophilus influenzae [25]): >=2 ug; MIC (Haemophilus influenzae [14]): ≤ 0.25 µg/mL; MIC (Haemophilus influenzae [20]): ≥ 32 µg/mL; Activity (Haemophilus influenzae [22]): 0%; Activity (Haemophilus influenzae [23]): 2.9%
